The results in this text go back to ChEMBL document CHEMBL1157725 (Bioorg Med Chem, 2010).

Where only a bound is given, the exact number is not on record here.

Assay [1] is described as follows: Inhibition of tubulin in rat A10 cells assessed as induction of cellular microtubule disassembly after 18 hrs by indirect immunofluorescence technique. In kind it is cell-based. The following applies: A10, 18 h. The method in brief:
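A-10 cells plated on glass coverslips and treated with compound at varying concentrations for 18 h. After fixation, microtubules immunostained with a β-tubulin antibody (indirect immunofluorescence) and nuclei stained with DAPI. Read by fluorescence microscopy. Percentage of cellular microtubule loss estimated visually across the concentration range.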

Assay [2] can be described thus: Inhibition of tubulin polymerization by turbidimetry. The essentials:
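Tubulin at 10 µM (1.0 mg/mL). Polymerization followed turbidimetrically at 350 nm in temperature-controlled spectrophotometers.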

In a further assay the test system is MCF7. Nature of the assay: Antiproliferative activity against human MCF7 cells after 24 hrs by SRB assay. It is filed as functional, cell-based. The conditions noted are these: MCF7, 24 h. The method in brief:
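MCF-7 cells are grown for 24 h with or without drug, then for a further 48 h. Total cell protein is measured by sulforhodamine B staining, and the IC₅₀ is derived from it.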

By EC50 is commonly meant the concentration that produces a half-maximal response. The term IC50 denotes the concentration needed to halve the response being measured. Read a high IC50 as weaker potency in that assay. Take `COc1ccc(C(=O)/C=C/c2cc(OC)c(OC)c(OC)c2)cc1B(O)O`: in assay [1], the EC50 was > 15 µM. Moreover, the IC50 in assay [2] is > 40 µM; with MCF7, > 2.5 µM.
